Laboratory results reported in ChEMBL document CHEMBL4152200, “Targeting the entrance channel of NNIBP: Discovery of diarylnicotinamide 1,4-disubstituted 1,2,3-triazoles as novel HIV-1 NNRTIs with high potency against wild-type and E138K mutant virus” (Eur J Med Chem, 2018).
pEC50, pIC50: −log10 of the molar value.

What was measured:
[1] = Selectivity index, ratio of CC50 for human MT4 cells to EC50 for HIV1 harboring reverse transcriptase E138K mutant; format: toxicity; settings: read-out: Ratio CC50/EC50
Method in brief: (§1)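 SI is CC₅₀ divided by EC₅₀, both by MTT after 5 days in MT-4 cells. CC₅₀ comes from mock-infected cultures run in parallel and is the concentration reducing their viability by 50%. EC₅₀ comes from cultures infected with the given mutant strain at 100–300 CCID₅₀.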

[2] = tested on: Human immunodeficiency virus 1; assay: Resistance factor, ratio of EC50 for HIV1 harboring reverse transcriptase K103N mutant to EC50 for wild-type HIV-1 3B; format: functional
Method in brief: (§2)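 Resistance fold is EC₅₀ against the mutant strain divided by EC₅₀ against WT IIIB. Both EC₅₀ values come from the 5-day MTT protection assay in MT-4 cells infected with 100–300 CCID₅₀ of virus.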

[3] = tested on: Human immunodeficiency virus 1; assay: Antiviral activity against HIV1 harboring reverse transcriptase E138K mutant infected in human MT4 cells assessed as inhibition of viral replication after 5 days by MTT assay; format: functional, organism-based; settings: Human immunodeficiency virus 1, MT4, 120 h
[4] = tested on: Human immunodeficiency virus 1; assay: Resistance factor, ratio of EC50 for HIV1 harboring reverse transcriptase L100I mutant to EC50 for wild-type HIV-1 3B; format: functional; method in brief: as §2
[5] = Selectivity index, ratio of CC50 for human MT4 cells to EC50 for wild-type HIV1 3B; format: toxicity; settings: read-out: Ratio CC50/EC50
Method in brief: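 Wild-type HIV-1 IIIB at 100–300 CCID50 added to MT-4 cells with compound, with mock-infected wells in parallel. MTT viability was read at day 5. […] SI = CC50/EC50.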

[6] = tested on: Human immunodeficiency virus 1; assay: Antiviral activity against HIV1 harboring reverse transcriptase L100I mutant infected in human MT4 cells assessed as inhibition of viral replication after 5 days by MTT assay; format: functional, organism-based; settings: Human immunodeficiency virus 1, MT4, 120 h
[7] = Selectivity index, ratio of CC50 for human MT4 cells to EC50 for HIV1 harboring reverse transcriptase Y181C mutant; format: toxicity; settings: read-out: Ratio CC50/EC50; method in brief: as §1
[8] = tested on: Human immunodeficiency virus 1; assay: Antiviral activity against HIV1 harboring reverse transcriptase K103N mutant infected in human MT4 cells assessed as inhibition of viral replication after 5 days by MTT assay; format: functional, organism-based; settings: Human immunodeficiency virus 1, MT4, 120 h
[9] = Selectivity index, ratio of CC50 for human MT4 cells to EC50 for HIV1 harboring reverse transcriptase L100I mutant; format: toxicity; settings: read-out: Ratio CC50/EC50; method in brief: as §1
[10] = tested on: Human immunodeficiency virus 1; assay: Resistance factor, ratio of EC50 for HIV1 harboring reverse transcriptase Y181C mutant to EC50 for wild-type HIV-1 3B; format: functional; method in brief: as §2
[11] = tested on: Human immunodeficiency virus 1; assay: Resistance factor, ratio of EC50 for HIV1 harboring reverse transcriptase F227L/V106A mutant to EC50 for wild-type HIV-1 3B; format: functional; method in brief: as §2
[12] = tested on: Human immunodeficiency virus 1; assay: Antiviral activity against HIV-1 RES056 harboring reverse transcriptase K103N/Y181C double mutant infected in human MT4 cells assessed as inhibition of viral replication after 5 days by MTT assay; format: functional, organism-based; settings: Human immunodeficiency virus 1, RES056, MT4, 120 h
[13] = Selectivity index, ratio of CC50 for human MT4 cells to EC50 for HIV1 harboring reverse transcriptase Y188L mutant; format: toxicity; settings: read-out: Ratio CC50/EC50; method in brief: as §1
[14] = tested on: Human immunodeficiency virus 1; assay: Antiviral activity against HIV1 harboring reverse transcriptase Y181C mutant infected in human MT4 cells assessed as inhibition of viral replication after 5 days by MTT assay; format: functional, organism-based; settings: Human immunodeficiency virus 1, MT4, 120 h
[15] = tested on: Human immunodeficiency virus 1; assay: Resistance factor, ratio of EC50 for HIV1 harboring reverse transcriptase E138K mutant to EC50 for wild-type HIV-1 3B; format: functional; method in brief: as §2
[16] = tested on: Human immunodeficiency virus 1; assay: Antiviral activity against HIV1 harboring reverse transcriptase Y188L mutant infected in human MT4 cells assessed as inhibition of viral replication after 5 days by MTT assay; format: functional, organism-based; settings: Human immunodeficiency virus 1, MT4, 120 h
Method in brief: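 MT-4 cells in exponential growth, resuspended into wells holding HIV-1 stock (IIIB, RES056 K103N/Y181C, F227L/V106A, L100I, K103N, E138K, Y181C or Y188L) at 100–300 CCID₅₀, or into mock-infected wells. Viability read by MTT reduction to formazan, measured spectrophotometrically 5 days post-infection. EC₅₀ is the concentration giving 50% protection against virus-induced cytotoxicity.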

MT4 = assay: (§3) Cytotoxicity against human MT4 cells assessed as decrease in cell viability after 5 days by MTT assay; format: cell-based; settings: mt4, 120 h
Method in brief: (§4)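 Mock-infected MT-4 cells, exponentially growing, seeded with compound in culture medium without virus; run in parallel with the antiviral assay. Viability read spectrophotometrically by MTT reduction five days later.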

[17] = tested on: Human immunodeficiency virus 1; assay: Antiviral activity against wild-type HIV-1 3B infected in human MT4 cells assessed as inhibition of viral replication after 5 days by MTT assay; format: functional, organism-based; settings: Human immunodeficiency virus 1, 3B, MT4, 120 h
[18] = Selectivity index, ratio of CC50 for human MT4 cells to EC50 for HIV-1 RES056 harboring reverse transcriptase K103N/Y181C double mutant infected in human MT4 cells; format: toxicity, cell-based; settings: read-out: Ratio CC50/EC50; method in brief: as §1
[19] = Selectivity index, ratio of CC50 for human MT4 cells to EC50 for HIV1 harboring reverse transcriptase F227L/V106A mutant; format: toxicity; settings: read-out: Ratio CC50/EC50; method in brief: as §1
[20] = tested on: Human immunodeficiency virus 1; assay: Resistance factor, ratio of EC50 for HIV1 harboring reverse transcriptase Y188L mutant to EC50 for wild-type HIV-1 3B; format: functional; method in brief: as §2
[21] = Selectivity index, ratio of CC50 for human MT4 cells to EC50 for HIV1 harboring reverse transcriptase K103N mutant; format: toxicity; settings: read-out: Ratio CC50/EC50; method in brief: as §1
[22] = tested on: Human immunodeficiency virus 1; assay: Antiviral activity against HIV1 harboring reverse transcriptase F227L/V106A double mutant infected in human MT4 cells assessed as inhibition of viral replication after 5 days by MTT assay; format: functional, organism-based; settings: Human immunodeficiency virus 1, MT4, 120 h
[23] = tested on: Human immunodeficiency virus 1; assay: Antiviral activity against wild-type HIV-1 NL4-3 infected in human TZM-bl cells assessed as inhibition of viral replication after 2 days by bright Glo-luciferase reporter gene assay; format: functional, organism-based; settings: Human immunodeficiency virus 1, NL4-3, TZM-bl, 48 h
Method in brief: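 TZM-bl cells infected with 800 TCID₅₀ of NL4-3 in the presence of a range of compound concentrations; single-round infection. After 2 days medium removed, Bright-Glo added and luminescence read. EC₅₀ is the concentration giving a 50% fall in relative light units relative to virus-control wells. Mean ± SD from at least triplicate.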

[24] = biological target: Human immunodeficiency virus type 1 reverse transcriptase (Human immunodeficiency virus 1, UniProt Q72547); assay: Inhibition of wild-type HIV1 reverse transcriptase assessed as decrease in digoxigenin and biotin-dUTP incorporation in to DNA using poly(A)/oligo(dT)15 as template/primer after 1 hr by ELISA
Method in brief: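 Kit ELISA on wild-type HIV-1 RT with poly(A)·oligo(dT)15 as template/primer and digoxigenin- and biotin-labelled dUTP. Incorporated label detected with peroxidase-conjugated anti-digoxigenin antibody and ABTS substrate. IC₅₀ is the concentration inhibiting biotin-dUTP incorporation by 50%.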

TZM = assay: Cytotoxicity against human TZM-bl cells by CytoTox-Glo reagent-based assay; format: cell-based
Method in brief: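 TZM-bl cells exposed to compound at various concentrations. Cytotoxicity measured by CytoTox-Glo assay.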

[25] = Selectivity index, ratio of CC50 for human TZM-bl cells to EC50 for wild-type HIV-1 NL4-3 infected in human TZM-bl cells; format: toxicity, cell-based; settings: read-out: Ratio CC50/EC50
Method in brief: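 SI is CC₅₀ divided by EC₅₀ in TZM-bl cells. CC₅₀ from CytoTox-Glo assay, averaged from two independent tests. EC₅₀ from single-round infection with 800 TCID₅₀ NL4-3, luciferase luminescence read at 2 days and expressed relative to virus controls.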

[26] = as §3; format: cell-based; settings: MT4 cells; method in brief: as §4

Row | Structure (SMILES) | selectivity ratio [1] | Ratio EC50 [2] | pEC50 [3] | Ratio EC50 [4] | pEC50 [6] | selectivity ratio [7] | pEC50 [8] | selectivity ratio [9] | Ratio EC50 [10] | Ratio EC50 [11] | pEC50 [12] | selectivity ratio [13] | pEC50 [14] | Ratio EC50 [15] | pEC50 [16] | CC50 (MT4) [nM] | pEC50 [17] | selectivity ratio [19] | Ratio EC50 [20] | selectivity ratio [21] | further results
1 | Cc1cc(C)c(Oc2cc(Nc3ccc(C#N)cc3)ncc2C(=O)NCc2cn(CCCO)nn2)c(C)c1 | 651 | 11.1 | 7.41 | 52.7 | 5.71 | 109 | 6.39 | 13 | 6.2 | 21.1 | 5.28 | 8 | 6.64 | 1.1 | 5.50 | 25200 | 7.43 | 32 | 85.7 | 62 | selectivity ratio [5]: 678; selectivity ratio [18]: 5; pEC50 [22]: 6.11
2 | Cc1cc(C)c(Oc2cc(Nc3ccc(C#N)cc3)ncc2C(=O)NCc2cn(CC(=O)N3CCOCC3)nn2)c(C)c1 | 6800 | 19 | 7.57 | 306.5 | 5.21 | 761 | 6.42 | 30 | 12 | 30.5 | 4.80 | 25 | 6.62 | 1.4 | 5.15 | 181000 | 7.70 | 297 | 358 | 473 | pEC50 [23]: 7.70; pIC50 [24]: 5.80; CC50 (TZM): > 215000 nM; selectivity ratio [25]: > 10.8; pEC50 [22]: 6.21
3 | Cc1cc(C)c(Oc2cc(Nc3ccc(C#N)cc3)ncc2C(=O)NCc2cn(CC(N)=O)nn2)c(C)c1 | 159 | 6 | 6.82 | 20.5 | 5.45 | 29 | 5.99 | 7 | 4.8 | 10.5 | 5.27 | 5 | 6.08 | 0.9 | 5.35 | 24000 | 6.76 | 13 | 25.9 | 23 | selectivity ratio [5]: 139; selectivity ratio [18]: 5; pEC50 [22]: 5.74
4 | CC(=O)Cn1cc(CNC(=O)c2cnc(Nc3ccc(C#N)cc3)cc2Oc2c(C)cc(C)cc2C)nn1 | 756 | 9 | 7.59 | 34.5 | 6.00 | 123 | 6.59 | 19 | 5.5 | 20.3 | 5.66 | 6 | 6.80 | 0.9 | 5.49 | 19400 | 7.54 | 33 | 110.3 | 73 | selectivity ratio [5]: 670; selectivity ratio [18]: 9; pEC50 [22]: 6.23
5 | Cc1cc(C)c(Oc2cc(Nc3ccc(C#N)cc3)ncc2C(=O)NCc2cn(CC(=O)N3CCCC3)nn2)c(C)c1 | 4190 | 13.5 | 7.85 | 48 | 6.02 | 686 | 6.57 | 60 | 4.3 | 12 | 5.84 | 39 | 7.07 | 0.7 | 5.83 | 58100 | 7.70 | 245 | 74 | 214 | selectivity ratio [5]: 2900; pEC50 [23]: 7.62; pIC50 [24]: 5.57; CC50 (TZM): > 221000 nM; selectivity ratio [25]: > 9.2; pEC50 [22]: 6.62
6 | O=C1Nc2ccc(Cl)cc2[C@@](C#CC2CC2)(C(F)(F)F)O1 [EFAVIRENZ] | – | – | – | – | – | – | – | – | – | – | – | – | – | – | – | – | – | – | – | – | CC50 at 120 h [26]: > 6340 nM
7 | Cc1ccnc2c1NC(=O)c1cccnc1N2C1CC1 [NEVIRAPINE] | – | – | – | – | – | – | – | – | – | – | < 4.82 | – | – | – | – | – | 6.59 | – | – | – | CC50 at 120 h [26]: > 15000 nM
8 | Cc1cc(/C=C/C#N)cc(C)c1Nc1ccnc(Nc2ccc(C#N)cc2)n1 [RILPIVIRINE] | – | – | – | – | – | – | – | – | – | – | – | – | – | – | – | – | – | – | – | – | CC50 (TZM): > 341000 nM
